Active and inactive are the calls of the source. The rule behind the calls is not given here.
Key:
[1] = molecular target: T1, Secreted aspartic protease 9 (Candida albicans) (UniProt O42779); assay: Inhibition of SAP9-dependent growth in Candida albicans SAP2MS4B expressing SAP9deltaC493 at 100 uM incubated in YCB-BSA medium
T1 sequence (whole entry): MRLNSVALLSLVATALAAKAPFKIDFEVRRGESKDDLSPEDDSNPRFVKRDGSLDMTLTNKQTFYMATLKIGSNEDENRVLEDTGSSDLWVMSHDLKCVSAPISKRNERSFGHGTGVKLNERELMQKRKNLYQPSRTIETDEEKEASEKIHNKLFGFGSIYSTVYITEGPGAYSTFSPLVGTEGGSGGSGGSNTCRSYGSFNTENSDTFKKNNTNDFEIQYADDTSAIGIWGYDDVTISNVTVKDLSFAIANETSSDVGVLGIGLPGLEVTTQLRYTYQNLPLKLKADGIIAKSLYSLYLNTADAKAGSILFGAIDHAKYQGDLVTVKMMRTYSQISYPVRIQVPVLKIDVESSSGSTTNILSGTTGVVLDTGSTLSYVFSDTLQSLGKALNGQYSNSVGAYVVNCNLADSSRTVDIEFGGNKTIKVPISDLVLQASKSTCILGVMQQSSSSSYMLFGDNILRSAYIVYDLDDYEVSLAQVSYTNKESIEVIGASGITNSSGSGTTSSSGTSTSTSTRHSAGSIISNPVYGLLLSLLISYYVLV
Summary of the method: (§1)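 Overnight SD-medium (30°C) preculture diluted 1:100 into YCB-BSA (4 g/liter BSA as sole nitrogen source) adjusted to pH 5.0, with 25 μg/ml doxycycline inducing Tet-promoter SAP expression; incubated 37°C. Pepstatin A 7.3 μM or HIV protease inhibitors 100 μM (0.125% DMSO final); DMSO-only control. OD600 monitored over time.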

[2] = molecular target: Secreted aspartic protease 8 (Candida albicans) (UniProt O42778); assay: Inhibition of SAP8-dependent growth in Candida albicans SAP2MS4B expressing SAP8ex4A at 100 uM incubated in YCB-BSA medium
Chain of Secreted aspartic protease 8 (Candida albicans) (O42778 whole entry): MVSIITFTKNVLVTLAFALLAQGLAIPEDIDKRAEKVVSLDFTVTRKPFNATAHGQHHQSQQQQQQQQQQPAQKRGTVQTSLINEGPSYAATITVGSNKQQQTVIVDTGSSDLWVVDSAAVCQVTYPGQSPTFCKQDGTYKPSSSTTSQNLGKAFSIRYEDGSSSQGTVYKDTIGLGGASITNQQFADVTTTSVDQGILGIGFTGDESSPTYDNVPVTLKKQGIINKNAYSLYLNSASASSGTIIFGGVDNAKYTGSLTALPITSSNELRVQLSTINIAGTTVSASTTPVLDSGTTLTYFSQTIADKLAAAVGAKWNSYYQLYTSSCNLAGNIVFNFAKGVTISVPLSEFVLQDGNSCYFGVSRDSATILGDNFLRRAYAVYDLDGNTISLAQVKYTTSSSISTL
Summary of the method: (§2)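 Overnight SD-medium (30°C) preculture diluted 1:100 into YCB-BSA (yeast carbon base plus 4 g/liter BSA as sole nitrogen source) adjusted to pH 4.0, with 50 μg/ml doxycycline to induce Tet-promoter SAP expression; incubated 30°C. Pepstatin A 7.3 μM or HIV protease inhibitors 100 μM (0.125% DMSO final); DMSO-only control. Growth followed as OD600 over time.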

[3] = molecular target: T2, Secreted aspartic protease 5 (Candida albicans (strain SC5314 / ATCC MYA-2876) (Yeast)) (UniProt P43094); assay: Inhibition of SAP5-dependent growth in Candida albicans SAP2MS4B expressing SAP5ex4A at 100 uM incubated in YCB-BSA medium; summary of the method: as §1
T2 sequence (whole entry): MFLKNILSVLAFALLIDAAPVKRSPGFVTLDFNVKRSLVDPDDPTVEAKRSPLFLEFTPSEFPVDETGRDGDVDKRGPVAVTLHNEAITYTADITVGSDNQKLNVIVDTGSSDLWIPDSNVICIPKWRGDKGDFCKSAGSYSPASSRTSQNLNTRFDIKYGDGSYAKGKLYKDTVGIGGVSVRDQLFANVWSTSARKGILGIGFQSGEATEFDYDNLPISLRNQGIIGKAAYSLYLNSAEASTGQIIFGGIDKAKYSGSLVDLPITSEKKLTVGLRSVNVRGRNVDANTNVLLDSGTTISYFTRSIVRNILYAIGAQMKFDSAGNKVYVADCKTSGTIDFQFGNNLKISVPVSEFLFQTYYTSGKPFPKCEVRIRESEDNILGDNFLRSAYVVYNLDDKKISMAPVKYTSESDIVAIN

[4] = molecular target: Secreted aspartic protease 6 (Candida albicans) (UniProt P43095); assay: Inhibition of SAP6-dependent growth in Candida albicans SAP2MS4B expressing SAP6ex4A at 100 uM incubated in YCB-BSA medium; summary of the method: as §1
Chain of Secreted aspartic protease 6 (Candida albicans) (P43095 whole entry): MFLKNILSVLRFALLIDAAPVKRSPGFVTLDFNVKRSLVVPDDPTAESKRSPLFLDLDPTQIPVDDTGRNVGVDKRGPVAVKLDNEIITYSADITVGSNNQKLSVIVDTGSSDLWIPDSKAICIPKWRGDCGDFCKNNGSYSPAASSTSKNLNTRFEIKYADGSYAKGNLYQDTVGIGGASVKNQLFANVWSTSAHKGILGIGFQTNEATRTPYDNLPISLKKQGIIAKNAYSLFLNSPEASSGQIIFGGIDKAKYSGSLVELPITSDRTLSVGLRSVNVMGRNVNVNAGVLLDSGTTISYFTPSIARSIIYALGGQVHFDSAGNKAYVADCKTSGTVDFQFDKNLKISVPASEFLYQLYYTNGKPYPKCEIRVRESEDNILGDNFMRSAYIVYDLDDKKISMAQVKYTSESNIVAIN

[5] = molecular target: Secreted aspartic protease 3 (Candida albicans) (UniProt P0CY28); assay: Inhibition of SAP3-dependent growth in Candida albicans SAP2MS4B expressing SAP3ex4A at 100 uM incubated in YCB-BSA medium; summary of the method: as §2
Chain of Secreted aspartic protease 3 (Candida albicans) (P0CY28 whole entry): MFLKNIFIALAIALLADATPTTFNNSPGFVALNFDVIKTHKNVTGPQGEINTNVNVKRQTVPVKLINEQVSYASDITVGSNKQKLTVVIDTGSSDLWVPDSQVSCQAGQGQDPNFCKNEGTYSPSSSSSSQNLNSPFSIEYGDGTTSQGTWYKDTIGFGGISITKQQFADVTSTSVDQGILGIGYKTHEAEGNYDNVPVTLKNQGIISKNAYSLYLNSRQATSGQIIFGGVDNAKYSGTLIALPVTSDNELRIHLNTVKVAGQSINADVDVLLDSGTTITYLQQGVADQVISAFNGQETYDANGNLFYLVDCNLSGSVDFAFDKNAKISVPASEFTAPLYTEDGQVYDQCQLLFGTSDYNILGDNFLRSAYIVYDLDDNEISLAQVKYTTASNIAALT

[6] = molecular target: Candidapepsin-4 (Candida albicans (strain WO-1) (Yeast)) (UniProt P43093); assay: Inhibition of SAP4-dependent growth in Candida albicans SAP2MS4B expressing SAP4ex4A at 100 uM incubated in YCB-BSA medium; summary of the method: as §1
Chain of Candidapepsin-4 (Candida albicans (strain WO-1) (Yeast)) (P43093 whole entry): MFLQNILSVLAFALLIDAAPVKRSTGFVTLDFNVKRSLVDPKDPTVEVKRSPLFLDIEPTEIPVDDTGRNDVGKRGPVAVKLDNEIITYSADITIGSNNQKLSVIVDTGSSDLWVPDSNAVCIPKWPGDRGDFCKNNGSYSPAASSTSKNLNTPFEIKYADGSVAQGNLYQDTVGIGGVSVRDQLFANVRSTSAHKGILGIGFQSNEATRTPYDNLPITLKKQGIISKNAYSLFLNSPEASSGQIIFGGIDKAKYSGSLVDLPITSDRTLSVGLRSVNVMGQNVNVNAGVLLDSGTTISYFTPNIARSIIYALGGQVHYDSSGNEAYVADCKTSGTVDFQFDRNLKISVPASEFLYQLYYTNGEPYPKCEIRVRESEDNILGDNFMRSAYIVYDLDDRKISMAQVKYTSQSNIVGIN

[7] = molecular target: Secreted aspartic protease 1 (Candida albicans) (UniProt P0CY26); assay: Inhibition of SAP1-dependent growth in Candida albicans SAP2MS4B expressing SAP1ex4A at 100 uM incubated in YCB-BSA medium; summary of the method: as §2
Chain of Secreted aspartic protease 1 (Candida albicans) (P0CY26 whole entry): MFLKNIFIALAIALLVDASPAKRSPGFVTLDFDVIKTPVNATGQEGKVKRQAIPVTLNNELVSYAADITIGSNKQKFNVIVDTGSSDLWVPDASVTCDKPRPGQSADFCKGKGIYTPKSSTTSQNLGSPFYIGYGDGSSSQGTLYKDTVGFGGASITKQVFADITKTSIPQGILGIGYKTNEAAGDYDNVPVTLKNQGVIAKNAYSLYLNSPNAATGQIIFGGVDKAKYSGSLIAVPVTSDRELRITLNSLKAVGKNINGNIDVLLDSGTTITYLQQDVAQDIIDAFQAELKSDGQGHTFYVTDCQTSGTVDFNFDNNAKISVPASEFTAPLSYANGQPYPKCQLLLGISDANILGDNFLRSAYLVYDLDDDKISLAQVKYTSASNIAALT

[8] = molecular target: Secreted aspartic protease 2 (Candida albicans) (UniProt P0CS83); assay: Inhibition of SAP2-dependent growth in Candida albicans SAP2MS4B expressing SAP2ex4A at 100 uM incubated in YCB-BSA medium; summary of the method: as §2
Chain of Secreted aspartic protease 2 (Candida albicans) (P0CS83 57-398 limits assumed): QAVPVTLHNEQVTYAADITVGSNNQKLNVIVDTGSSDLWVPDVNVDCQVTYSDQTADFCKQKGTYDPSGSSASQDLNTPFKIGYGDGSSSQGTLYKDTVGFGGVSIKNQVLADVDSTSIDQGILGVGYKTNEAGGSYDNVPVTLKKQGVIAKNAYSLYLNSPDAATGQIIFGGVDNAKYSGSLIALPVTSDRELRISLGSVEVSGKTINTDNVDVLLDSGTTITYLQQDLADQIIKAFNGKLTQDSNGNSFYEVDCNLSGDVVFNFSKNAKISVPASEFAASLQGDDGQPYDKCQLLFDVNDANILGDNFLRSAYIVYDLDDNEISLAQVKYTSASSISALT

[9] = molecular target: Secreted aspartic protease 6 (Candida albicans) (UniProt P43095); assay: Inhibition of SAP6-dependent growth in Candida albicans SAP2MS4B expressing SAP6ex4A at 7.3 uM incubated in YCB-BSA medium; summary of the method: as §1
[10] = molecular target: Secreted aspartic protease 3 (Candida albicans) (UniProt P0CY28); assay: Inhibition of SAP3-dependent growth in Candida albicans SAP2MS4B expressing SAP3ex4A at 7.3 uM incubated in YCB-BSA medium; summary of the method: as §2
[11] = molecular target: T2, Secreted aspartic protease 5 (Candida albicans (strain SC5314 / ATCC MYA-2876) (Yeast)); assay: Inhibition of SAP5-dependent growth in Candida albicans SAP2MS4B expressing SAP5ex4A at 7.3 uM incubated in YCB-BSA medium; summary of the method: as §1
[12] = molecular target: Candidapepsin-4 (Candida albicans (strain WO-1) (Yeast)) (UniProt P43093); assay: Inhibition of SAP4-dependent growth in Candida albicans SAP2MS4B expressing SAP4ex4A at 7.3 uM incubated in YCB-BSA medium; summary of the method: as §1
[13] = molecular target: T1, Secreted aspartic protease 9 (Candida albicans); assay: Inhibition of SAP9-dependent growth in Candida albicans SAP2MS4B expressing SAP9deltaC493 at 7.3 uM incubated in YCB-BSA medium; summary of the method: as §1
[14] = molecular target: Secreted aspartic protease 1 (Candida albicans) (UniProt P0CY26); assay: Inhibition of SAP1-dependent growth in Candida albicans SAP2MS4B expressing SAP1ex4A at 7.3 uM incubated in YCB-BSA medium; summary of the method: as §2
[15] = molecular target: Secreted aspartic protease 8 (Candida albicans) (UniProt O42778); assay: Inhibition of SAP8-dependent growth in Candida albicans SAP2MS4B expressing SAP8ex4A at 7.3 uM incubated in YCB-BSA medium; summary of the method: as §2

Activity [1]	Activity [2]	Activity [3]	Activity [4]	Activity [5]	Activity [6]	Activity [7]	Activity [8]	Compound	Activity [9]	Activity [10]	Activity [11]	Activity [12]	Activity [13]	Activity [14]	Activity [15]
inactive	inactive	inactive	inactive	Active	inactive	Active	Active	CC(C)c1nc(CN(C)C(=O)N[C@H](C(=O)N[C@@H](Cc2ccccc2)C[C@H](O)[C@H](Cc2ccccc2)NC(=O)OCc2cncs2)C(C)C)cs1							
								CC(C)CC(=O)N[C@H](C(=O)N[C@H](C(=O)N[C@@H](CC(C)C)[C@@H](O)CC(=O)N[C@@H](C)C(=O)N[C@@H](CC(C)C)[C@@H](O)CC(=O)O)C(C)C)C(C)C	Active	Active	Active	Active	Active	Active	Active
inactive	inactive	inactive	inactive		inactive	Active		CC(C)(C)NC(=O)[C@@H]1C[C@@H]2CCCC[C@@H]2CN1C[C@@H](O)[C@H](Cc1ccccc1)NC(=O)[C@H](CC(N)=O)NC(=O)c1ccc2ccccc2n1							
